From ChEMBL document CHEMBL1122384, “Synthesis and evaluation of 24-(isopropyl[75Se]seleno)chol-5-en-3 beta-ol” (J Med Chem, 1983)

Key:
[1] = Adrenal/Tissue ratio calculated from percent dose per gram of tissue determined after 1 day intravenous administration from pancreas; assay type: functional
Outline: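 Female Fischer 344 rats (160–180 g), food and water ad libitum, lightly anaesthetized with Et2O. [75Se]-labelled steroid was given in Tween 80–EtOH–saline, 5–10 μCi, by lateral tail-vein injection. Rats were killed by decapitation under Et2O; organs were rinsed, blotted, weighed and gamma-counted. Adrenal/tissue ratio is from % dose/g, mean of three rats per time point.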

[2] = Adrenal/Tissue ratio calculated from percent dose per gram of tissue determined after 1 day intravenous administration from ovaries; assay type: functional
Outline: (§1)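 Female Fischer 344 rats (160–180 g), fed ad libitum. Steroid dissolved in EtOH, formulated in Tween 80–EtOH–saline, 5–10 μCi in 1 mL given into a lateral tail vein under light Et₂O anesthesia. Organs removed 1 day post-injection, rinsed, blotted, weighed and gamma counted, 3 rats per time point. Ratios taken from adrenal vs tissue % dose/g.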

[3] = Adrenal/Tissue ratio calculated from percent dose per gram of tissue determined after 1 day intravenous administration from liver; assay type: functional; outline: as §1
[4] = Adrenal/Tissue ratio calculated from percent dose per gram of tissue determined after 1 day intravenous administration from lung; assay type: functional; outline: as §1
[5] = Adrenal/Tissue ratio calculated from percent dose per gram of tissue determined after 1 day intravenous administration from blood; assay type: functional; outline: as §1
[6] = Adrenal/Tissue ratio calculated from percent dose per gram of tissue determined after 1 day intravenous administration from spleen; assay type: functional; outline: as §1
[7] = Adrenal/Tissue ratio calculated from percent dose per gram of tissue determined after 1 day intravenous administration from kidney; assay type: functional; outline: as §1
Homo sapiens [8] = organism: Homo sapiens; assay: Adsorbed radiation dose value was calculated to human small intestine; assay type: functional
Outline: (§2)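 Human absorbed radiation dose estimated by the standard MIRD method from rat tissue distribution (% dose/g, 1 h–21 days) and excretion data. Excretion came from three individually caged female rats, with urine and feces collected daily over 21 days.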

Homo sapiens [9] = organism: Homo sapiens; assay: Adsorbed radiation dose value was calculated to human liver; assay type: functional; outline: as §2
Homo sapiens [10] = organism: Homo sapiens; assay: Adsorbed radiation dose value was calculated to human ovaries; assay type: functional, Female gonad; outline: as §2
Homo sapiens [11] = organism: Homo sapiens; assay: Adsorbed radiation dose value was calculated to human spleen; assay type: functional; outline: as §2
Homo sapiens [12] = organism: Homo sapiens; assay: Adsorbed radiation dose value was calculated to human pancreas; assay type: functional; outline: as §2
Homo sapiens [13] = organism: Homo sapiens; assay: Adsorbed radiation dose value was calculated to human total body; assay type: functional; outline: as §2
Homo sapiens [14] = organism: Homo sapiens; assay: Adsorbed radiation dose value was calculated to human kidney; assay type: functional; outline: as §2
Homo sapiens [15] = organism: Homo sapiens; assay: Adsorbed radiation dose value was calculated to human lungs; assay type: functional; outline: as §2
Homo sapiens [16] = organism: Homo sapiens; assay: Adsorbed radiation dose value was calculated to human adrenal; assay type: functional; outline: as §2

Compound | Ratio [1] | Ratio [2] | Ratio [3] | Ratio [4] | Ratio [5] | Ratio [6] | Ratio [7] | Dose (Homo sapiens [8]) | Dose (Homo sapiens [9]) | Dose (Homo sapiens [10]) | Dose (Homo sapiens [11]) | Dose (Homo sapiens [12]) | Dose (Homo sapiens [13]) | Dose (Homo sapiens [14]) | Dose (Homo sapiens [15]) | Dose (Homo sapiens [16])
CC(C)[Te]CCCC(C)C1CCC2C3CC=C4CC(O)CCC4(C)C3CCC12C (stereo unspecified) | 122 | 4.9 | 27.1 | 18.7 | 54.8 | 14 | 56.2 | – | – | – | – | – | – | – | – | –
CC(C)[73Se]CCC[C@H](C)[C@H]1CC[C@H]2[C@@H]3CC=C4C[C@@H](O)CC[C@]4(C)[C@H]3CC[C@]12C | – | – | – | – | – | – | – | 0.64 rd mCi-1 | 1.7 rd mCi-1 | 1.2 rd mCi-1 | 1.9 rd mCi-1 | 0.5 rd mCi-1 | 0.24 rd mCi-1 | 0.67 rd mCi-1 | 1.7 rd mCi-1 | 1.6 rd mCi-1
